Calls of active or inactive are those of the source. No cut-off for these calls is given here.
Experiments:
[1] = biological target: Solute carrier family 26 member 6 (Mus musculus) (UniProt Q8CIW6); assay: Inhibition of SLC26A6 (unknown origin) expressed in rat FRT cells coexpressing YFP halide-sensing protein assessed as iodide-chloride exchange incubated for 2 sec by fluorescence quenching analysis
[2] = system: Mus musculus; assay: In vivo inhibition of PAT1 in intestinal closed-loop CD-1 mouse model assessed as reduction in loop weight/length ratio in ileum measured for 30 mins; assay type: functional
Outline: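 Mice (wild-type CD1 or homozygous F508del CF, 10-16 wk, both sexes) fasted 24 h with free access to 5% dextrose water. Under isoflurane at 36-38 °C, 2-3 ileal loops (2-3 cm) were tied off and injected with 100 µL PBS pH 7.4 containing 30 µM inhibitor, 10 µM tenapanor or 0.1% DMSO vehicle. Loops removed at 0 or 30 min in separate mice; length and weight measured for fluid absorption. One-way ANOVA with Newman-Keuls.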

[3] = biological target: Solute carrier family 26 member 6 (Mus musculus) (UniProt Q8CIW6); assay: Inhibition of SLC26A6 (unknown origin) expressed in rat FRT cells coexpressing YFP halide-sensing protein assessed as iodide-chloride exchange at 25 uM incubated for 2 sec by fluorescence quenching analysis relative to control

Solute carrier family 26 member 6 (Mus musculus), sequence (Q8CIW6 whole entry, looked up): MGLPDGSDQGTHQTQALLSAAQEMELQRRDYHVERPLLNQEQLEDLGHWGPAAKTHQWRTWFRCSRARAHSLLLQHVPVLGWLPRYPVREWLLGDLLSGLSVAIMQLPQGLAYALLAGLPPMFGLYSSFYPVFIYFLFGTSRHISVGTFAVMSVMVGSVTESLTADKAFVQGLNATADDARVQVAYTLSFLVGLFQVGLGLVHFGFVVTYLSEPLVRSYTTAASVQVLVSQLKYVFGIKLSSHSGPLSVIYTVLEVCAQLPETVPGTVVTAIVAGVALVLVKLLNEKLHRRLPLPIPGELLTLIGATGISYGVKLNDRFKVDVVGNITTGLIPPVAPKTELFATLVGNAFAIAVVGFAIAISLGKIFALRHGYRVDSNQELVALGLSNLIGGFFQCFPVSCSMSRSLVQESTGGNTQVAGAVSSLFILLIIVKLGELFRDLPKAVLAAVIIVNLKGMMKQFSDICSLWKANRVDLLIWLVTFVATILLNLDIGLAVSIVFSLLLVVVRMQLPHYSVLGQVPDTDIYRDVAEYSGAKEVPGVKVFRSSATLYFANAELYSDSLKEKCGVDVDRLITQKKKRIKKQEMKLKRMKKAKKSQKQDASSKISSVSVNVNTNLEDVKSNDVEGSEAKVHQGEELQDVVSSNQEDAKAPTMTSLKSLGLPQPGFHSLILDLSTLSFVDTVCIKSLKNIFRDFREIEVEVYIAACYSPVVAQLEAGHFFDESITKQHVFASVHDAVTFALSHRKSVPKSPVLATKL

CCOC(=O)c1nc(NCc2ccccc2)c2c(C)noc2n1
IC50 [1]: 1.8 µM

CCOC(=O)c1nc(NCc2ccc(OC(C)C)cc2)c2c(C)noc2n1
IC50 [1]: 6.5 µM

CCOC(=O)c1nc(NCc2ccc(F)cc2)c2c(C)noc2n1
IC50 [1]: 2.3 µM

CCOC(=O)c1nc(NCCC(C)C)c2c(C)noc2n1
IC50 [1]: 2.3 µM

CCOC(=O)c1nc(NCc2ccc(C)cc2)c2c(CC)noc2n1
IC50 [1]: 3.8 µM

CCOC(=O)c1nc(NCCc2cccs2)c2c(CC)noc2n1
IC50 [1]: 1.6 µM

CCOC(=O)c1nc(NCc2ccccc2)c2c(CC)noc2n1
IC50 [1]: 4.3 µM

CCOC(=O)c1nc(NCc2ccc(F)cc2)c2c(CC)noc2n1
IC50 [1]: 3.2 µM

CN1Cc2c(Cl)cc(Cl)cc2[C@H](c2cccc(S(=O)(=O)NCCOCCOCCNC(=O)NCCCCNC(=O)NCCOCCOCCNS(=O)(=O)c3cccc([C@@H]4CN(C)Cc5c(Cl)cc(Cl)cc54)c3)c2)C1
inhibition [2]: Active

CCOC(=O)c1nc(NCc2ccc(OCC)cc2)c2c(C)noc2n1
IC50 [1]: 2 µM

CCOC(=O)c1nc(NCc2ccccc2F)c2c(C)noc2n1
IC50 [1]: 1.1 µM

CCOC(=O)c1nc(NCc2ccccc2Cl)c2c(C)noc2n1
IC50 [1]: 1.1 µM

CCOC(=O)c1nc(NCc2cccc(Br)c2)c2c(C)noc2n1
IC50 [1]: 1.1 µM

CCOC(=O)c1nc(NCc2ccccc2OCC)c2c(C)noc2n1
inhibition [3]: < 25%

CCOC(=O)c1nc(NCc2ccccc2F)c2c(CC)noc2n1
IC50 [1]: 5.2 µM

CCOC(=O)c1nc(NCc2cc(C)ccc2C)c2c(C)noc2n1
IC50 [1]: 1.5 µM

CCOC(=O)c1nc(NCCc2ccc(Cl)cc2)c2c(CC)noc2n1
IC50 [1]: 5.2 µM

CCOC(=O)c1nc(NCCc2ccccc2Cl)c2c(CC)noc2n1
IC50 [1]: 5.2 µM

CCOC(=O)c1nc(NCC(C)OC)c2c(-c3ccc(F)cc3)noc2n1 (stereo not drawn)
IC50 [1]: 5.1 µM

CCOC(=O)c1nc(NCc2cccc(F)c2)c2c(C)noc2n1
IC50 [1]: 2.2 µM

CCOC(=O)c1nc(NCc2cccnc2)c2c(-c3ccc(F)cc3)noc2n1
IC50 [1]: 3.4 µM

CCOC(=O)c1nc(Nc2ccccc2C)c2c(C)noc2n1
IC50 [1]: 3.7 µM

CCOC(=O)c1nc(NCc2cccc(C)c2)c2c(C)noc2n1
IC50 [1]: 1.1 µM

CCCOc1ccc(CNc2nc(C(=O)OCC)nc3onc(C)c23)cc1
IC50 [1]: 5.7 µM

CCOC(=O)c1nc(NCCc2ccco2)c2c(C)noc2n1
IC50 [1]: 2.4 µM

CCOC(=O)c1nc(NCc2cccc(OC)c2)c2c(C)noc2n1
IC50 [1]: 4.4 µM

CCOC(=O)c1nc(NCc2ccccc2OC)c2c(C)noc2n1
IC50 [1]: 17.2 µM

CCOC(=O)c1nc(Nc2cccc(C)c2C)c2c(C)noc2n1
IC50 [1]: 1.2 µM

CCOC(=O)c1nc(N2CCN(c3cccc(Cl)c3)CC2)c2c(C)noc2n1
IC50 [1]: 2.6 µM

CCOC(=O)c1nc(NCc2ccc(Cl)cc2)c2c(CC)noc2n1
IC50 [1]: 3.4 µM

CCOC(=O)c1nc(NCc2cc(OC)ccc2OC)c2c(CC)noc2n1
IC50 [1]: 3.7 µM

CCOC(=O)c1nc(NCc2ccccc2OC)c2c(CC)noc2n1
IC50 [1]: 1.9 µM

CCOC(=O)c1nc(NCc2cc(Br)ccc2OC)c2c(CC)noc2n1
IC50 [1]: 2.5 µM

CCOC(=O)c1nc(NCc2ccc(SC)cc2)c2c(C)noc2n1
IC50 [1]: 2.6 µM

CCOC(=O)c1nc(NCCc2ccccc2)c2c(CC)noc2n1
IC50 [1]: 3.2 µM

CCOC(=O)c1nc(NCCc2ccsc2)c2c(C)noc2n1
IC50 [1]: 1.8 µM

CCOC(=O)c1nc(NCCc2ccco2)c2c(CC)noc2n1
IC50 [1]: 1.4 µM

CCOC(=O)c1nc(NCc2cccc(Br)c2)c2c(-c3ccc(F)cc3)noc2n1
inhibition [3]: < 25%

From ChEMBL document CHEMBL5329211, “Selective isoxazolopyrimidine PAT1 (SLC26A6) inhibitors for therapy of intestinal disorders” (RSC Med Chem, 2023)
